# Reference: ChEMBL document CHEMBL1828595, “A facile four-component sequential protocol in the expedient synthesis of novel 2-aryl-5-methyl-2,3-dihydro-1H-3-pyrazolones in water and their antitubercular evaluation” (2011)
# Test system: Mycobacterium tuberculosis
# Experiment: Antitubercular activity against Mycobacterium tuberculosis H37Rv by agar dilution method
# Type: functional
# Outline: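 M. tuberculosis H37Rv on Middlebrook 7H11 agar with OADC, agar dilution per NCCLS-type MIC method, pH 7.4. MIC taken as the lowest concentration inhibiting 99% of bacterial growth, determined in duplicate.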
row,Compound,MIC [µM]
1,COc1ccc(C(c2c(C)[nH]n(-c3ccccc3)c2=O)c2c(O)ccc3ccccc23)cc1 (stereo not given),28.6
2,CO[C@H]1/C=C/O[C@@]2(C)Oc3c(C)c(O)c4c(O)c(c(/C=N/N5CCN(C)CC5)c(O)c4c3C2=O)NC(=O)/C(C)=C\C=C\[C@H](C)[C@H](O)[C@@H](C)[C@@H](O)[C@@H](C)[C@H](OC(C)=O)[C@@H]1C [RIFAMPIN],0.1
3,Cc1[nH]n(-c2ccc(F)cc2)c(=O)c1C(c1ccc([N+](=O)[O-])cc1)c1c(O)ccc2ccccc12 (stereo not given),3.3
4,Cc1[nH]n(-c2ccc(F)cc2)c(=O)c1C(c1ccc(Cl)cc1Cl)c1c(O)ccc2ccccc12 (stereo not given),1.6
5,NNC(=O)c1ccncc1 [ISONIAZID],0.4
6,Cc1ccc(C(c2c(C)[nH]n(-c3ccccc3)c2=O)c2c(O)ccc3ccccc23)cc1 (stereo not given),29.7
7,Cc1[nH]n(-c2ccc(F)cc2)c(=O)c1C(c1ccccc1)c1c(O)ccc2ccccc12 (stereo not given),14.7
8,Cc1[nH]n(-c2ccccc2)c(=O)c1C(c1ccccc1)c1c(O)ccc2ccccc12 (stereo not given),30.8
9,Cc1[nH]n(-c2ccc(F)cc2)c(=O)c1C(c1ccc(F)cc1)c1c(O)ccc2ccccc12 (stereo not given),7.1
10,Cc1[nH]n(-c2ccccc2)c(=O)c1C(c1ccccc1[N+](=O)[O-])c1c(O)ccc2ccccc12 (stereo not given),13.8
11,CC[C@@H](CO)NCCN[C@@H](CC)CO [ETHAMBUTOL],7.6
12,Cc1[nH]n(-c2ccccc2)c(=O)c1C(c1ccc([N+](=O)[O-])cc1)c1c(O)ccc2ccccc12 (stereo not given),6.9
13,Cc1[nH]n(-c2ccc(F)cc2)c(=O)c1C(c1cccc([N+](=O)[O-])c1)c1c(O)ccc2ccccc12 (stereo not given),6.7
14,Cc1[nH]n(-c2ccccc2)c(=O)c1C(c1ccc(Cl)cc1)c1c(O)ccc2ccccc12 (stereo not given),14.1
15,Cc1ccc(C(c2c(C)[nH]n(-c3ccc(F)cc3)c2=O)c2c(O)ccc3ccccc23)cc1 (stereo not given),14.2
16,Cc1[nH]n(-c2ccccc2)c(=O)c1C(c1ccc(C(C)C)cc1)c1c(O)ccc2ccccc12 (stereo not given),14
17,Cc1[nH]n(-c2ccc(F)cc2)c(=O)c1C(c1ccc(Cl)cc1)c1c(O)ccc2ccccc12 (stereo not given),3.4
18,Cc1[nH]n(-c2ccc(Cl)cc2)c(=O)c1C(c1ccc(Cl)cc1)c1c(O)ccc2ccccc12 (stereo not given),6.6

# Test system: Mycobacterium tuberculosis
# Experiment: Ratio of MIC for ciprofloxacin to compound for Mycobacterium tuberculosis H37Rv by agar dilution method
# Type: functional
# Outline: (§1)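 Ratio of reference-drug MIC to test-compound MIC. Both MICs were measured against M. tuberculosis H37Rv by agar dilution on OADC-supplemented Middlebrook 7H11 at pH 7.4, with 99% growth inhibition as endpoint, in duplicate.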
row,Compound,Ratio
1,Cc1[nH]n(-c2ccc(F)cc2)c(=O)c1C(c1ccc(Cl)cc1Cl)c1c(O)ccc2ccccc12 (stereo not given),2.94

# Test system: Mycobacterium tuberculosis
# Experiment: Ratio of MIC for ethambutol to compound for Mycobacterium tuberculosis H37Rv by agar dilution method
# Type: functional
# Outline: as §1
row,Compound,Ratio
1,Cc1[nH]n(-c2ccc(F)cc2)c(=O)c1C(c1ccc(Cl)cc1Cl)c1c(O)ccc2ccccc12 (stereo not given),4.75
